UBC13 inh: blocks human UBC13 polyubiquitin chain formation; actives 0.47% (n = 330,000); TR-FRET; P61088; inhibition, % at 20 µM; in the data active = inhibition above about 45%, passing the limit was not always enough
Target sequence (P61088 whole entry, looked up): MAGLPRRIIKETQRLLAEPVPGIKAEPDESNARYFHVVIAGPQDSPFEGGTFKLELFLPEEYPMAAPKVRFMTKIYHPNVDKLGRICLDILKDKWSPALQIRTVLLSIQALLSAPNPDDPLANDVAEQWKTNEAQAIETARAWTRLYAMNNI
MEKK2 mut-MEK5: signal of MEK5 binding to mutant human MEKK2 PB1 domain; bead flow cytometry, Alexa488-MEK5 binding to MEKK2 mutant; percent response, % at 10 µM; actives 0.35% (n = 290,000); in the data active = percent response above about 24%, passing the limit was not always enough
MEKK2wt PB1 HTS: raises or lowers MEK5 binding to wildtype human MEKK2 PB1 domain. actives 1.1% (n = 290,000). binding response (% of control), % at 10 µM. Q9Y2U5. bead flow cytometry, Alexa488-MEK5 binding to MEKK2 WT; actives lie on both sides; in the data active = binding response below about 67% or above about 130%
MEKK3 PB1 HTS: modulators (inhibitors or enhancers) of MEK5 binding to human MEKK3 PB1 domain; actives 1.4% (n = 290,000); AID 1529; Q99759; binding response (% of control), % at 10 µM; bead-based flow cytometry, Alexa488-MEK5 binding to MEKK3; actives lie on both sides; 0 = blocked by unlabeled MEK5, 100 = vehicle;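 active = binding response more than 3 SD above or below the average of its plate-row segment, actives on both sides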;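 also: Alexa488 bead fluorescence after subtracting the streptavidin-only scavenger bead signal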
UCH37 inh: inhibitors of human deubiquitinating enzyme UCH37 | Q9Y5K5 | purified proteasome/UCH37, Ub-AMC cleavage fluorescence | inhibition, % (test concentration not listed) | actives 0.33% (n = 330,000) | AID 588478;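 active = mean inhibition over replicate wells above about 20%, limit read from the data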;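 also: 0% = compound-free wells with enzyme and 100% = wells lacking proteasome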
Target sequence (Q9Y5K5 whole entry, looked up): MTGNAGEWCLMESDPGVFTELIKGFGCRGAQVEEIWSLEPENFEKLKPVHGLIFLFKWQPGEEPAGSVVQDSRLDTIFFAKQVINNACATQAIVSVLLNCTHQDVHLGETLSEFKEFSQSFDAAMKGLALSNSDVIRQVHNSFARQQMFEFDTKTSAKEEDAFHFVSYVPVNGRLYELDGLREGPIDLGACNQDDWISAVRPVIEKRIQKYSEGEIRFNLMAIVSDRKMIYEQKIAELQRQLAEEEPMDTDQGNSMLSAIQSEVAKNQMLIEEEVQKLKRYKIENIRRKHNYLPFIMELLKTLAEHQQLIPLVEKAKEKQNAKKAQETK
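system = Proteasome-associated human UCH37 deubiquitinase | amount = 0.15 nM proteasome as dispensed | medium = pH 7.4 Tris-HCl (50 mM) with ovalbumin, ATP-MgCl2, DTT | incubation = 30 min preincubation with enzyme, 25 min cleavage at room temperature | detection = AMC fluorescence 355/460 nm | read-out basis = percent inhibition | controls = no-proteasome and no-compound wells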
Apaf1 inhib: inhibitors of human Apaf-1 apoptosome; O14727; actives 0.71% (n = 330,000); AID 489030; reconstituted apoptosome caspase-3 activity, DEVD-Rh110 fluorescence; inhibition, % at 20 µM; active = inhibition of at least 40% at 20 µM;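 also: plate controls were DMSO wells for no effect and DEVD-CHO caspase inhibitor wells for full effect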
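Material: reconstituted apoptosome with Apaf-1, cytochrome c, caspase-9, procaspase-3, dATP / Buffer or medium: pH 7.5 Hepes buffer with CHAPS, BSA, DTT / Also added: cytochrome c with DEVD-Rh110 / Schedule: compound with Apaf-1, dATP, procaspase-3 30 min, then 50 min reaction, room temperature / Technique: rhodamine 110 fluorescence at Ex 480/Em 540 nm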
MEKK2wt confirm: raises or lowers MEK5 binding to wildtype human MEKK2, retest. shares compounds with MEKK3 PB1 HTS. binding response (% of control), % at 10 µM. actives 2.4% (n = 5,900). bead flow cytometry, Alexa488-MEK5 binding to MEKK2 WT; actives lie on both sides; in the data active = binding response below about 16% or above about 210%; inactive = in between
MEKK2mut-MEK5: signal of MEK5 binding to mutant human MEKK2, retest | AID 1893 | bead flow cytometry, Alexa488-MEK5 binding to MEKK2 mutant | shares compounds with MEKK3 PB1 HTS | actives 2% (n = 5,900) | percent response, % at 10 µM; in the data active = percent response mostly above about 71%, no sharp cut-off; inactive = mostly below about 38%;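 also: higher means compound restores mutant binding toward wildtype level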
MEKK3-MEK5 inh: confirmation of inhibitors of MEK5 binding to human MEKK3. shares compounds with MEKK3 PB1 HTS. bead flow cytometry, Alexa488-MEK5 binding to MEKK3; active compounds read low. binding response (% of control), % at 10 µM. actives 1.8% (n = 5,900). AID 1894;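 active = binding response below 72% of control, or above a set upper limit, though filed actives all read lower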;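 also: 100% = DMSO only wells and 0% = binding blocked by excess unlabeled MEK5; lower values mean stronger disruption of MEK5 binding to MEKK3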
* marks the source's active call; other numbers are inactive results; x = no result given; [ ] = dose if it differs, or a comment. Hits are enriched below; roughly 3% of the tested compounds scored in any of these assays.

SMILES	UBC13 inh	MEKK2 mut-MEK5	MEKK2wt PB1 HTS	MEKK3 PB1 HTS	UCH37 inh	Apaf1 inhib	MEKK2wt confirm	MEKK2mut-MEK5	MEKK3-MEK5 inh
O=C(CN1C(=O)CSc2ccccc21)NC1CCCC1	-2	x	x	x	2	-5	x	x	x
C/C(=N\NC(=O)c1ccncc1)c1cc2ccccc2oc1=O	-8	-1	105	110	x	5	x	x	x
COc1ccc(CC(=O)N2CCN=C2SCc2ccc([N+](=O)[O-])cc2)cc1	6	3	118	130*	2	-7	95	-4	99
c1ccc2c(c1)CCN(c1nc(CN3CCOCC3)nc3sc4c(c13)CCCC4)C2	26	3	107	135*	-9	18	110	3	104
O=C(NNC(=O)C1CCC1)c1ccc(Br)cc1	-5	x	x	x	2	1	x	x	x
CN(C)c1nc(-c2ccccc2)c2cc(Cl)ccc2n1	23	0	89	97	-39	12	x	x	x
c1cc(Nc2ncnc3sccc23)cc(-c2nnc3n2CCCCC3)c1	9	-17	-1.0*[inhibitor]	-1.0*[inhibitor]	3	12	107	4	103
COc1ccc2ccccc2c1-c1sc(Nc2ccccc2)n[n+]1-c1ccc(F)cc1	36	43*	155*	110	4	33	169	39	106
Cc1cc(Cl)ccc1OCC(=O)Nc1cccc(S(=O)(=O)N2CCCC2)c1	2	x	x	x	0	0	x	x	x
Nc1nc(NCc2ccccc2)nc(NCc2ccccc2)c1[N+](=O)[O-]	-9	1	112	152*	4	-6	106	6	106
Brc1ccc(Nc2ncnc3[nH]ncc23)cc1	17	-30	68	73*[inhibitor]	-1	10	101	2	101
CCCN1CCN(CCCNC(=O)C(CC)n2nc(C)n3c(cc4occc43)c2=O)CC1 (centres undefined)	3	3	102	103	-2	9	x	x	x
COc1ccc(/C=N/NC(=O)CCc2n[nH]c(=O)[nH]c2=O)cc1OC	3	0	106	129*	x	-1	110	14	108
CC(C)CC(=O)Nc1c2c(nn1-c1ccc([N+](=O)[O-])cc1)CS(=O)(=O)C2	0	7	107	107	5	0	x	x	x
Cc1ccccc1C(=O)NN=C1SCC(=O)N1Cc1ccc2c(c1)OCO2	x	x	x	x	-2	x	x	x	x
CCOC(=O)C1Nc2ccc(C(F)(F)F)cc2C2c3ccccc3CC12 (centres undefined)	23	5	108	105	-10	29	x	x	x
COC(=O)/C(=C/c1ccc2c(c1)c1ccccc1n2C)NC(=O)c1ccccc1	2	-1	99	73*[inhibitor]	-35	-6	105	-1	105
N=c1n(Cc2ccc(Cl)cc2)c2ccccc2n1CC(O)COc1ccccc1 (centres undefined)	32	3	142*	86	3	34	149	47	105
COc1ccc(OC)c(-c2nnc3n2N=C(c2ccc(OC)c(OC4CCCC4)c2)CS3)c1	28	x	x	x	1	38	x	x	x
CC(=O)Nc1sc(/C(C#N)=C/c2ccc(Cl)c(Cl)c2)nc1-c1ccc(C)cc1	x	104*	25*	118	7	x	87	-13	99
NC1=NC2(CCCCC2)N=C(Nc2ccc(Br)cc2)N1	26	36	141*	107	9	-4	120	6	101
O=C(c1nn(-c2ccccc2)c(=O)c2ccccc12)N1CCN(c2ccccn2)CC1	-8	-5	78	66*[inhibitor]	2	-3	102	1	99
C/C=C(/C)C(=O)O[C@@H]1Cc2c(ccc3ccc(=O)oc23)OC1(C)C	7	x	x	x	-7	16	x	x	x
Cc1ccc(S(=O)(=O)N2CCN(C(=O)c3cc4c(C)nn(-c5ccccc5C)c4s3)CC2)cc1	5	3	105	108	-1	18	x	x	x
COc1ccc(-n2c(C)cc(/C=C3/SC(=O)N(CC(=O)N4CCOCC4)C3=O)c2C)cc1	-12	-2	101	97	-3	4	x	x	x
SMILES	UBC13 inh	MEKK2 mut-MEK5	MEKK2wt PB1 HTS	MEKK3 PB1 HTS	UCH37 inh	Apaf1 inhib	MEKK2wt confirm	MEKK2mut-MEK5	MEKK3-MEK5 inh
COc1cc(/C=N/NC(=O)C2c3ccccc3Oc3ccccc32)ccc1O	-7	14	125	122*	x	11	104	0	107
NC(=O)c1ccsc1NC(=O)CCc1ccccc1	-2	-1	100	99	1	4	x	x	x
Cc1sc(NC(=O)c2ccco2)c(C(c2ccncc2)N2CCOCC2)c1C (centres undefined)	-19	2	106	105	7	6	x	x	x
CC(C)(C)NC(=O)NC(=O)CN1CCN(C(c2ccccc2)c2ccccc2)CC1	-22	7	144	157*	0	11	100	1	100
Cc1cccc(NC(=O)N2CCN(Cc3ccc4c(c3)OCO4)CC2)c1C	4	6	114	108	5	-19	x	x	x
N#Cc1c(NC(=O)CSc2nc(N)cc(=O)[nH]2)sc2c1CCCC2	11	-13	2.0*[inhibitor]	1.0*[inhibitor]	7	5	95	1	101
C[C@H](NC(=O)c1ccco1)C(=O)Nc1ccc(C#N)cc1	0	7	107	101	0	9	x	x	x
CCCC1(C(=O)OCC)NC(c2ccco2)C2C(=O)N(C)C(=O)C21 (centres undefined)	-13	-1	98	96	-1	3	x	x	x
CCOC(=O)C(NC(=O)c1ccccc1)(OCc1ccc(F)cc1)C(F)(F)F (centres undefined)	-4	1	106	128*	0	8	102	0	103
C/C(=N\NC(=O)c1cc(-c2ccc(C)s2)[nH]n1)c1ccco1	-12	1	101	98	x	12	x	x	x
COc1ccc(-c2cnc3nc[nH]c(=O)c3n2)cc1	-1	9	104	108	-37	0	x	x	x
COC(=O)c1c(NC(=O)CN2CCN(C(=O)c3ccco3)CC2)c2c(C)cccc2n1C	-2	18	120	122*	5	-18	95	-3	101
COc1ccc(/C=C2\SC(=S)N(C(Cc3ccccc3)C(=O)O)C2=O)cc1 (centres undefined)	-6	-5	101	99	8	2	x	x	x

Source: PubChem
